This is a sample that favours compounds with a hit; in the whole collection about 1.7% have one here.
CASP6 VEID inh – blocks human caspase-6 cleavage activity; P55212; purified caspase-6, Z-VEID-R110 cleavage fluorescence; inhibition, % at 12.5 µM; hit rate 0.53% among 350,000; AID 686996;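 active means mean inhibition across replicates at least about 35%, with every replicate also reaching that limit, limit read from the data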
Target sequence (P55212 24-179 limits assumed): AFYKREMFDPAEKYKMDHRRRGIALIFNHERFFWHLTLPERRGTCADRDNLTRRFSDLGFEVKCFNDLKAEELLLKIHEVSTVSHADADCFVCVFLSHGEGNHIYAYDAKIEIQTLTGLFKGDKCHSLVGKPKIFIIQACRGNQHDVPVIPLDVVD
Target sequence (P55212 194-293 limits assumed): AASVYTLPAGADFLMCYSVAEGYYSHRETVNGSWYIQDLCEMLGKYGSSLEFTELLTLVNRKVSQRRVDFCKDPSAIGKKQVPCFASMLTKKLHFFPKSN
DNMT1 inh – DNMT1 (human) enzyme inhibition. P26358. DNMT1 molecular beacon, Hinp1I cleavage, fluorescence. inhibition (reported as % activation of signal), % at 10 µM. hit rate 0.83% among 360,000. AID 588458; in the data active means inhibition above about 50%
STEP block – blocks human striatal-enriched tyrosine phosphatase. recombinant STEP, OMFP fluorogenic substrate, fluorescence. inhibition, % at 20 µM. hit rate 0.25% among 360,000. AID 588621;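 active means inhibition at 20 µM, scaled per plate between control wells, above about 37%, limit read from the data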
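System: isolated STEP enzyme; schedule: 20 min enzyme reaction at room temperature, protected from light; medium: Bis-Tris buffer pH 6.0, 2.5 mM DTT, 0.005% Tween 20; signal: fluorescence, 480/540 nm; dosing: single compound dose of 20 µM, 1% DMSO final; also added: OMFP substrate, 25 µM final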
LMPTP inh – blocks human LMPTP phosphatase | P24666 | recombinant LMPTP-A, OMFP fluorogenic substrate, fluorescence intensity | inhibition, % at 20 µM | hit rate 0.22% among 360,000 | AID 651560;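 active means compounds that cut the enzyme signal by at least half of the control window in the single-dose screen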
Target sequence (P24666 whole entry, looked up): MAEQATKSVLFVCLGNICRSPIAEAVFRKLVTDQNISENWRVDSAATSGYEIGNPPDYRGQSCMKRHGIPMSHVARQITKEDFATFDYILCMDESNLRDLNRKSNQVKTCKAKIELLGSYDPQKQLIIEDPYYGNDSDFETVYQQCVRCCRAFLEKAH
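Assay system: LMPTP-A, protein tyrosine phosphatase of low molecular weight / Medium: pH 6.0 Bis-Tris buffer with DTT and Triton X-100 / Schedule: 50 min enzyme reaction at room temperature, protected from light / Measured by: endpoint fluorescence intensity from OMFP dephosphorylation / Read-out basis: % inhibition relative to no-enzyme and uninhibited control wells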
SUMO1 PPI mod – modulators of human SUMO1-mediated protein-protein interactions | P63165 | SUMO1 binding to a labelled peptide, TR-FRET, 1 h | inhibition, % at 20 µM | hit rate 0.33% among 360,000 | AID 602429; in the data active means inhibition above about 37%
Scp1 inh – inhibitors of human Scp-1 phosphatase. inhibition, % at 20 µM. hit rate 0.88% among 340,000. Recombinant Scp1, phosphopeptide, malachite green phosphate absorbance. AID 493091;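 active means inhibition above about 50% at 20 µM, limit read from the data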
Target sequence (Q9GZU7 76-261 limits assumed): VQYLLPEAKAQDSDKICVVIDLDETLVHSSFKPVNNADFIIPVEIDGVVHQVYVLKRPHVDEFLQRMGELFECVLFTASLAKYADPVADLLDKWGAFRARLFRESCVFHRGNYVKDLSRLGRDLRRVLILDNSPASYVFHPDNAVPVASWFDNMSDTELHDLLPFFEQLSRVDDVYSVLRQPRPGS
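Test system: SCP-1 phosphatase catalytic domain, residues 76-261 | Compound dosing: One concentration, 20 µM, with 1.0% DMSO | Schedule: 45 min room-temperature reaction, 5 min colour, 30 min stabiliser | Detection: Absorbance at 630 nm | Read-out basis: % inhibition of SCP-1 phosphate liberation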
Of the large screens only hits and unclear results are named; the others gave an inactive call.

COc1ccc(NC(=S)NNc2ccc(S(=O)(=O)Nc3ccccc3C(=O)O)cc2[N+](=O)[O-])cc1	none
Cn1c(=O)c(NCCc2ccccc2)c2c3c(cccc31)C(=O)c1ccccc1-2	DNMT1 inh 76 (no result: CASP6 VEID inh)
COc1ccc(OC)c(NC(=O)CCC(=O)N(Cc2ccc(OC)c(OC)c2)c2nccs2)c1	none
CCN(CC)c1ccc(/C=N/NC(=O)c2ccc([N+](=O)[O-])cc2)cc1	none
O=C(CCc1ccco1)CCc1ccco1	CASP6 VEID inh 76
CCOC(=O)c1ccc(NC(=O)CSc2nc(NC(=O)c3ccccc3)c3c(C)c(C)oc3n2)cc1	none (no result: CASP6 VEID inh)
O=C(CNC(=O)c1ccccc1)N/N=C/c1ccccc1Cl	SUMO1 PPI mod 48
CC(=O)Nc1sc2c(c1C#N)CCN(Cc1ccccc1)C2	none
Cc1cc(/C=C(\C#N)C(=O)Nc2ccccc2F)c(C)[nH]1	none
CCn1c(C)cc(/C=C2\NC(=O)N(CC(=O)Nc3ccc(F)cc3)C2=O)c1C	none
CC(C)c1ccc(S(=O)(=O)N2CCN(CC(=O)c3ccc(O)c(O)c3)CC2)cc1	CASP6 VEID inh 57, LMPTP inh 68 (no result: Scp1 inh)
Cn1c(NC(=O)C2CC2)cc(=O)n(C)c1=O	none
Cc1ccc(CN(C)C(=O)COC(=O)CSc2ccc([N+](=O)[O-])cc2)cc1	none
COc1ccc(C(O)c2ncc(-c3ccccc3F)[nH]2)cc1 (stereo unspecified)	DNMT1 inh 51 (no result: Scp1 inh)
CC1CC(=O)c2c(cc3c(-c4c(O)cc(O)c5c(O)c6c(cc45)OC(C)CC6=O)c(O)cc(O)c3c2O)O1 (stereo unspecified)	DNMT1 inh 81, SUMO1 PPI mod 64 (no result: CASP6 VEID inh)
Cc1cc(C)cc(OCc2ccc(C(=O)O)o2)c1	none (no result: CASP6 VEID inh)
CCc1ccccc1OCC(=O)Nc1ccc(N2CCCC2)cc1C	DNMT1 inh 53.3
Cc1cccc(N2C(=O)Cc3ccccc3C2=O)c1	CASP6 VEID inh 48
CC(C)NC(=O)N1C[C@H]2[C@@H](c3ccccc31)[C@@H](CO)N2C(=O)Nc1ccc(F)cc1	none (no result: DNMT1 inh, STEP block, LMPTP inh, SUMO1 PPI mod, Scp1 inh)
CCN1/C(=C/c2ccc3cc(C)ccc3[n+]2CC)Sc2cc(C)ccc21	LMPTP inh 49.5
Cc1nc2ccc3nc(NC(=O)c4ccco4)sc3c2s1	SUMO1 PPI mod 54 (no result: CASP6 VEID inh)
CCOC(=O)C1=C(C)N(CCCCCC(=O)O)C(=O)NC1c1cccc([N+](=O)[O-])c1 (stereo unspecified)	DNMT1 inh 92
Oc1ccc(N=C/C=C/c2cccc(Br)c2)cc1-c1nc2ccccc2s1	DNMT1 inh 51.8 (no result: CASP6 VEID inh)
Nc1nc(-c2ccccc2)[nH]c(=O)c1N=O	CASP6 VEID inh 49
NC(=O)c1ccc(NC(=O)COC(=O)c2ccc3c(c2)OCO3)cc1	none
c1cncc(-c2nc3ccccc3s2)c1	SUMO1 PPI mod 48
N#Cc1c(NC(=O)/C=C/C(=O)O)sc2c1CCN(Cc1ccccc1)C2	LMPTP inh 47, Scp1 inh 68
CC(=O)c1sc(NC(=O)c2cccs2)nc1C	none
COc1cc(NC(=O)CCN2C(=O)NC3(CCCC3)C2=O)c(OC)cc1Cl	none
COc1ccc(N=Nc2ccc(O)c3ncccc23)cc1	DNMT1 inh 71.0, SUMO1 PPI mod 51.1
CC(=O)Nc1ccc2nc3c(=O)n(C)c(=O)n(C)c3nc2c1	Scp1 inh 84
Cc1cc(/C=C2/SC(=S)N(c3cccc(C(F)(F)F)c3)C2=O)c(C)n1-c1cccnc1	DNMT1 inh 50.8 (no result: CASP6 VEID inh)
Nc1ccc(N)c(C(=O)O)c1	DNMT1 inh 117, STEP block 96, LMPTP inh 81, SUMO1 PPI mod 105, Scp1 inh 96 (no result: CASP6 VEID inh)
COc1ccc(-c2csc(NC(=O)CSCc3c(C)noc3C)n2)cc1OC	CASP6 VEID inh 60
O=C(Nc1cccc(S(=O)(=O)N2CCCC2)c1)[C@@H]1O[C@H](CO)[C@H](O)[C@H](O)[C@H]1O	none (no result: Scp1 inh)
O=C(O)C1Nc2ccc(Br)cc2C2C=CCC12 (stereo unspecified)	DNMT1 inh 93, STEP block 94, LMPTP inh 84, SUMO1 PPI mod 94, Scp1 inh 69 (no result: CASP6 VEID inh)
CC1Cc2ccccc2N1C(=O)COC(=O)c1ccc([N+](=O)[O-])o1 (stereo unspecified)	CASP6 VEID inh 47
Cc1nc(N)nc(N)c1-c1ccc([N+](=O)[O-])cc1	LMPTP inh 67
CCCCNS(=O)(=O)c1ccc2nc(SCC(=O)c3ccccc3OC)[nH]c2c1	none
O=C1/C(=C\c2ccco2)SC(=S)N1c1ccc(O)cc1	CASP6 VEID inh 37.7
COc1cc(O)c(C(C)=O)c(OC)c1	none
CN(C)c1cccc(O)c1	none
O=C(Nc1cccc(C(F)(F)F)c1)c1cccc(NS(=O)(=O)c2ccc(O)c(C(=O)O)c2)c1	CASP6 VEID inh 39
Cn1c(NNC(=O)c2ccc(C(C)(C)C)cc2)cc(=O)n(C)c1=O	none
N=C1S/C(=C\c2ccc(-c3cccc(Cl)c3)o2)C(=O)N1c1nccs1	DNMT1 inh 111.7
CCN1/C(=C/c2ccc3cc(C)ccc3[n+]2C)Sc2ccc3sccc3c21	LMPTP inh 76.9
CC1CCC(NC(=O)CCNC(=O)c2ccccc2)CC1 (stereo unspecified)	none
CCSC1=N/C(=C\c2ccc(-c3ccccc3[N+](=O)[O-])o2)C(=O)S1	none (no result: CASP6 VEID inh)
O=C(C[C@H]1CC[C@H]2[C@@H](COC[C@@H](O)CN2S(=O)(=O)c2ccc(Oc3ccccc3)cc2)O1)Nc1ccccc1	none (no result: DNMT1 inh, STEP block, LMPTP inh, SUMO1 PPI mod, Scp1 inh)
CCOC(=O)/C(=C\c1cccc(O)c1)c1nc2sc(C)c(C)c2c(=O)[nH]1	STEP block 84.6
CC(C)C(C(=O)O)N1C(=O)/C(=C/c2cccn2C)SC1=S (stereo unspecified)	none
Cc1c(C(=O)OCc2ccccc2)[nH]c2c1C(=O)CC(c1ccco1)C2 (stereo unspecified)	DNMT1 inh 67.9, LMPTP inh 79.1, Scp1 inh 71.3 (no result: CASP6 VEID inh)
O=C(CN1CCN(S(=O)(=O)c2ccc(Br)cc2)CC1)c1ccc(O)c(O)c1	CASP6 VEID inh 55, LMPTP inh 59
Cc1ccccc1N=Nc1ccc(O)c2ncccc12	DNMT1 inh 71.0
CC1CCN(C(=O)COC(=O)c2ccc([N+](=O)[O-])o2)CC1	CASP6 VEID inh 52
COc1ccc(C(O)c2ncc(-c3ccccc3OC)[nH]2)cc1 (stereo unspecified)	none (no result: Scp1 inh)
CCNC(=O)CNC(=O)c1nn(Cc2ccccc2)c(=O)c2ccccc12	none
CCc1ccc(NS(=O)(=O)c2cc(OC)ccc2OC)cc1	CASP6 VEID inh 58
O=C(O)c1cc2ccccc2cn1	none
CCOC(=O)C(CCCCCCP(=O)(c1ccccc1)c1ccccc1)NC(C)=O (stereo unspecified)	none
Cc1ccccc1CN(C)C(=O)COC(=O)CSc1ccc([N+](=O)[O-])cc1	CASP6 VEID inh 71
Cc1[nH]ncc1Nc1c(C(C)C)cccc1C(C)C	CASP6 VEID inh 55 (no result: Scp1 inh)
